Values after ≈ are worked out from the molar mass of the structure shown.
Legend:
Type in all cases: functional
[1] = system: Candida albicans; assay: Antifungal activity against Candida albicans ATCC 90028 after 48 hrs by CLSI broth microdilution method; details: ATCC 90028, 48 h
How it was run: (§1)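 Yeast CLSI broth microdilution (M27-A3). Compounds dissolved in DMSO at 100× the top test concentration, then diluted as serial two-fold dilutions in RPMI 1640 to final 0.125–64. Inoculum was 1.0–1.5 × 10^3 cells mL−1, incubated at 35 °C and read for growth at 48 h. MIC is the lowest concentration giving ≥50% growth inhibition versus growth control. Reported as the median of five replicates and as the geometric mean.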

[2] = system: Candida albicans; assay: Antifungal activity against Candida albicans ATCC 20891 after 48 hrs by CLSI broth microdilution method; details: ATCC 20891, 48 h; how it was run: as §1
[3] = system: Candida albicans; assay: Antifungal activity against Candida albicans PMC 1011 after 48 hrs by CLSI broth microdilution method; details: PMC 1011, 48 h; how it was run: as §1
[4] = system: Pichia kudriavzevii; assay: Antifungal activity against Candida krusei DSM 6128 after 48 hrs by CLSI broth microdilution method; details: DSM 6128, 48 h; how it was run: as §1
[5] = system: Pichia kudriavzevii; assay: Antifungal activity against Candida krusei PMC 0613 after 48 hrs by CLSI broth microdilution method; details: PMC 0613, 48 h; how it was run: as §1
[6] = system: Candida tropicalis; assay: Antifungal activity against Candida tropicalis PMC 0910 after 48 hrs by CLSI broth microdilution method; details: PMC 0910, 48 h; how it was run: as §1
[7] = system: Candida tropicalis; assay: Antifungal activity against Candida tropicalis DSM 11953 after 48 hrs by CLSI broth microdilution method; details: DSM 11953, 48 h; how it was run: as §1
[8] = system: Candida parapsilosis; assay: Antifungal activity against Candida parapsilosis DSM 11224 after 48 hrs by CLSI broth microdilution method; details: Lodderomyces parapsilosis, DSM 11224, 48 h; how it was run: as §1
[9] = system: Candida parapsilosis; assay: Antifungal activity against Candida parapsilosis ATCC 22019 after 48 hrs by CLSI broth microdilution method; details: Lodderomyces parapsilosis, ATCC 22019, 48 h; how it was run: as §1
[10] = system: Nakaseomyces glabratus; assay: Antifungal activity against Candida glabrata PMC 0805 after 48 hrs by CLSI broth microdilution method; details: PMC 0805, 48 h; how it was run: as §1
[11] = system: Nakaseomyces glabratus; assay: Antifungal activity against Candida glabrata PMC 0807 after 48 hrs by CLSI broth microdilution method; details: PMC 0807, 48 h; how it was run: as §1
[12] = system: Cryptococcus neoformans; assay: Antifungal activity against Cryptococcus neoformans PMC 2123 after 72 hrs by CLSI broth microdilution method; details: PMC 2123, 72 h
How it was run: (§2)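 Cryptococcus neoformans tested by CLSI broth microdilution in RPMI 1640, with serial two-fold dilutions from DMSO stocks at 100× the top concentration, final 0.125–64. Inoculum was 1.0–1.5 × 10^3 cells mL−1 at 35 °C, with growth read at 72 h. MIC is the lowest concentration with ≥50% growth inhibition versus control. Median of five replicates, plus geometric mean.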

[13] = system: Cryptococcus neoformans; assay: Antifungal activity against Cryptococcus neoformans PMC 2136 after 72 hrs by CLSI broth microdilution method; details: PMC 2136, 72 h; how it was run: as §2
[14] = system: Cryptococcus neoformans; assay: Antifungal activity against Cryptococcus neoformans PMC 2115 after 72 hrs by CLSI broth microdilution method; details: PMC 2115, 72 h; how it was run: as §2
[15] = system: Cryptococcus neoformans; assay: Antifungal activity against Cryptococcus neoformans PMC 2103 after 72 hrs by CLSI broth microdilution method; details: PMC 2103, 72 h; how it was run: as §2
[16] = system: Cryptococcus neoformans; assay: Antifungal activity against Cryptococcus neoformans PMC 2107 after 72 hrs by CLSI broth microdilution method; details: PMC 2107, 72 h; how it was run: as §2
[17] = system: Cryptococcus neoformans; assay: Antifungal activity against Cryptococcus neoformans PMC 2102 after 72 hrs by CLSI broth microdilution method; details: PMC 2102, 72 h; how it was run: as §2
[18] = system: Cryptococcus neoformans; assay: Antifungal activity against Cryptococcus neoformans DSM 11959 after 72 hrs by CLSI broth microdilution method; details: DSM 11959, 72 h; how it was run: as §2
[19] = system: Cryptococcus neoformans; assay: Antifungal activity against Cryptococcus neoformans PMC 2111 after 72 hrs by CLSI broth microdilution method; details: PMC 2111, 72 h; how it was run: as §2
[20] = system: Trichophyton mentagrophytes; assay: Antifungal activity against Trichophyton mentagrophytes DSM 4870 after 72 hrs by CLSI broth microdilution method; details: DSM 4870, 72 h
How it was run: (§3)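 Dermatophytes tested by CLSI broth microdilution for filamentous fungi (M38-A2). Serial two-fold dilutions of DMSO-dissolved compound in RPMI 1640, final 0.125–64. Inoculum was 0.4–5 × 10^4 CFU mL−1, incubated at 35 °C and read at 72 h. MIC80 is the lowest concentration giving ≥80% growth inhibition versus growth control. Median of five replicates, plus geometric mean.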

[21] = system: Trichophyton mentagrophytes; assay: Antifungal activity against Trichophyton mentagrophytes PMC 6515 after 72 hrs by CLSI broth microdilution method; details: PMC 6515, 72 h; how it was run: as §3
[22] = system: Trichophyton mentagrophytes; assay: Antifungal activity against Trichophyton mentagrophytes PMC 6531 after 72 hrs by CLSI broth microdilution method; details: PMC 6531, 72 h; how it was run: as §3
[23] = system: Trichophyton mentagrophytes; assay: Antifungal activity against Trichophyton mentagrophytes PMC 6509 after 72 hrs by CLSI broth microdilution method; details: PMC 6509, 72 h; how it was run: as §3
[24] = system: Trichophyton mentagrophytes; assay: Antifungal activity against Trichophyton mentagrophytes PMC 6503 after 72 hrs by CLSI broth microdilution method; details: PMC 6503, 72 h; how it was run: as §3
[25] = system: Trichophyton mentagrophytes; assay: Antifungal activity against Trichophyton mentagrophytes PMC 6552 after 72 hrs by CLSI broth microdilution method; details: PMC 6552, 72 h; how it was run: as §3
[26] = system: Nannizzia gypsea; assay: Antifungal activity against Microsporum gypseum PMC 7303 after 72 hrs by CLSI broth microdilution method; details: PMC 7303, 72 h; how it was run: as §3
[27] = system: Nannizzia gypsea; assay: Antifungal activity against Microsporum gypseum PMC 7331 after 72 hrs by CLSI broth microdilution method; details: PMC 7331, 72 h; how it was run: as §3
[28] = system: Nannizzia gypsea; assay: Antifungal activity against Microsporum gypseum DSM 3824 after 72 hrs by CLSI broth microdilution method; details: DSM 3824, 72 h; how it was run: as §3
[29] = system: Candida albicans; assay: Antifungal activity against Candida albicans ATCC 24433 after 48 hrs by CLSI broth microdilution method; details: ATCC 24433, 48 h; how it was run: as §1
[30] = system: Candida albicans; assay: Antifungal activity against Candida albicans ATCC 3153 after 48 hrs by CLSI broth microdilution method; details: ATCC 3153, 48 h; how it was run: as §1
[31] = system: Candida albicans; assay: Antifungal activity against Candida albicans ATCC 10231 after 48 hrs by CLSI broth microdilution method; details: ATCC 10231, 48 h; how it was run: as §1
[32] = system: Candida albicans; assay: Antifungal activity against Candida albicans ATCC 76615 after 48 hrs by CLSI broth microdilution method; details: ATCC 76615, 48 h; how it was run: as §1
[33] = system: Candida albicans; assay: Antifungal activity against Candida albicans ATCC 10261 after 48 hrs by CLSI broth microdilution method; details: ATCC 10261, 48 h; how it was run: as §1

Row | Structure (SMILES) | MIC50 [1] | MIC50 [2] | MIC50 [3] | MIC50 [4] | MIC50 [5] | MIC50 [6] | MIC50 [7] | MIC50 [8] | MIC50 [9] | MIC50 [10] | MIC50 [11] | MIC50 [12] | MIC50 [13] | MIC50 [14] | MIC50 [15] | MIC50 [16] | MIC50 [17] | MIC50 [18] | MIC50 [19] | MIC80 [20] | further results
1 | O=C(Nc1ccc(N2CCN(C(=O)c3ccco3)CC2)cc1)OC(Cn1ccnc1)c1ccc(F)cc1 (stereo unspecified) | 128 µg/mL (≈ 254 µM) | 128 µg/mL (≈ 254 µM) | 128 µg/mL (≈ 254 µM) | 128 µg/mL (≈ 254 µM) | 128 µg/mL (≈ 254 µM) | 128 µg/mL (≈ 254 µM) | 128 µg/mL (≈ 254 µM) | 128 µg/mL (≈ 254 µM) | 128 µg/mL (≈ 254 µM) | 128 µg/mL (≈ 254 µM) | 128 µg/mL (≈ 254 µM) | 64 µg/mL (≈ 127 µM) | 16 µg/mL (≈ 31.8 µM) | 64 µg/mL (≈ 127 µM) | 1 µg/mL (≈ 1.99 µM) | 16 µg/mL (≈ 31.8 µM) | 32 µg/mL (≈ 63.6 µM) | 16 µg/mL (≈ 31.8 µM) | 16 µg/mL (≈ 31.8 µM) | 128 µg/mL (≈ 254 µM) | MIC80 [21]: 128 µg/mL (≈ 254 µM); MIC80 [22]: 128 µg/mL (≈ 254 µM); MIC80 [23]: 128 µg/mL (≈ 254 µM); MIC80 [24]: 128 µg/mL (≈ 254 µM); MIC80 [25]: 128 µg/mL (≈ 254 µM); MIC80 [26]: 64 µg/mL (≈ 127 µM); MIC80 [27]: 128 µg/mL (≈ 254 µM); MIC80 [28]: 128 µg/mL (≈ 254 µM); MIC50 [29]: 128 µg/mL (≈ 254 µM); MIC50 [30]: 128 µg/mL (≈ 254 µM); MIC50 [31]: 128 µg/mL (≈ 254 µM); MIC50 [32]: 128 µg/mL (≈ 254 µM); MIC50 [33]: 32 µg/mL (≈ 63.6 µM)
2 | O=C(OC(Cn1ccnc1)c1ccc(Cl)cc1)N1CCN(C(=O)c2ccco2)CC1 (stereo unspecified) | 32 µg/mL (≈ 74.6 µM) | 64 µg/mL (≈ 149 µM) | 128 µg/mL (≈ 298 µM) | 128 µg/mL (≈ 298 µM) | 128 µg/mL (≈ 298 µM) | 128 µg/mL (≈ 298 µM) | 128 µg/mL (≈ 298 µM) | 128 µg/mL (≈ 298 µM) | 128 µg/mL (≈ 298 µM) | 128 µg/mL (≈ 298 µM) | 128 µg/mL (≈ 298 µM) | 32 µg/mL (≈ 74.6 µM) | 128 µg/mL (≈ 298 µM) | 128 µg/mL (≈ 298 µM) | 128 µg/mL (≈ 298 µM) | 32 µg/mL (≈ 74.6 µM) | 128 µg/mL (≈ 298 µM) | 128 µg/mL (≈ 298 µM) | 128 µg/mL (≈ 298 µM) | 128 µg/mL (≈ 298 µM) | MIC80 [21]: 128 µg/mL (≈ 298 µM); MIC80 [22]: 128 µg/mL (≈ 298 µM); MIC80 [23]: 128 µg/mL (≈ 298 µM); MIC80 [24]: 128 µg/mL (≈ 298 µM); MIC80 [25]: 128 µg/mL (≈ 298 µM); MIC80 [26]: 128 µg/mL (≈ 298 µM); MIC80 [27]: 128 µg/mL (≈ 298 µM); MIC80 [28]: 128 µg/mL (≈ 298 µM); MIC50 [29]: 128 µg/mL (≈ 298 µM); MIC50 [30]: 32 µg/mL (≈ 74.6 µM); MIC50 [31]: 64 µg/mL (≈ 149 µM); MIC50 [32]: 64 µg/mL (≈ 149 µM); MIC50 [33]: 32 µg/mL (≈ 74.6 µM)
